# The source made the active and inactive calls. The rule behind the calls is not given here.
# Tests used:
# [1] = Aqueous solubility of the compound at pH 7; assay type: physicochemical; conditions: buffer
# [2] = Selectivity ratio of Ki for N-terminal GST-tagged human recombinant PDE4A1A (1 to 647 residues) expressed in baculovirus-infected Sf9 cells to Ki for human PDE10A2 transfected in human AD293 cells cytosolic fraction
# [3] = molecular target: cAMP and cAMP-inhibited cGMP 3',5'-cyclic phosphodiesterase 10A (Homo sapiens, UniProt Q9Y233); experiment: Inhibition of human PDE10A2 transfected in human AD293 cells cytosolic fraction using cAMP as substrate by fluorescence polarization assay; assay type: subcellular, Cytosol
# P-gp (ABCB1) = P-gp (ABCB1) (Rattus norvegicus, UniProt P43245); experiment: (§1) Substrate activity at rat P-gp assessed as efflux ratio; assay type: ADME
# [4] = Selectivity ratio of Ki for N-terminal GST-tagged human recombinant PDE5A1 (1 to 875 residues) expressed in baculovirus-infected Sf9 cells to Ki for human PDE10A2 transfected in human AD293 cells cytosolic fraction
# [5] = Selectivity ratio of Ki for N-terminal GST-tagged full length human recombinant PDE8A1 expressed in baculovirus-infected Sf9 cells to Ki for human PDE10A2 transfected in human AD293 cells cytosolic fraction
# [6] = Selectivity ratio of Ki for N-terminal His-GST-tagged human recombinant PDE3A(669 to 1141 residues) expressed in baculovirus-infected Sf9 cells to Ki for human PDE10A2 transfected in human AD293 cells cytosolic fraction
# [7] = Selectivity ratio of Ki for Rhesus monkey PDE2A3 transfected in AD293 cells cytosolic fraction to Ki for human PDE10A2 transfected in human AD293 cells cytosolic fraction; assay type: cell-based
# [8] = Selectivity ratio of Ki for N-terminal GST-tagged human recombinant PDE11A4 (1 to 943 residues) expressed in baculovirus-infected Sf9 cells to Ki for human PDE10A2 transfected in human AD293 cells cytosolic fraction
# [9] = Selectivity ratio of Ki for N-terminal GST-tagged full length human recombinant PDE9A2 expressed in baculovirus-infected Sf9 cells to Ki for human PDE10A2 transfected in human AD293 cells cytosolic fraction
# [10] = Selectivity ratio of Ki for N-terminal GST-tagged human recombinant PDE1A expressed in baculovirus-infected Sf9 cells to Ki for human PDE10A2 transfected in human AD293 cells cytosolic fraction
# [11] = Selectivity ratio of Ki for N-terminal GST-tagged and C-terminal His-tagged human recombinant PDE7A (122 to 456 residues) expressed in baculovirus-infected Sf9 cells to Ki for human PDE10A2 transfected in human AD293 cells cytosolic fraction
# [12] = Unbound plasma clearance in rat; assay type: ADME; conditions: in vivo
# Summary of the method: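 Rat unbound clearance (CLu) was calculated by dividing the measured rat plasma clearance by the rat plasma free fraction.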
# [13] = molecular target: Voltage-gated inwardly rectifying potassium channel KCNH2 (Homo sapiens, UniProt Q12809); experiment: Displacement of MK499 from hERG; assay type: toxicity
# Rattus norvegicus = experiment: Cognitive-enhancing activity in rat assessed as improvement in novel object recognition at 0.56 mg/kg, po measured after 1 hr by novel object recognition test; assay type: functional, organism-based
# Summary of the method: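 Novel object recognition in rats: oral dosing, then discrimination of a novel object from one seen 48 h earlier. Doses 0.08–0.25 mg/kg; donepezil 0.56 mg/kg as positive control. Groups compared with vehicle (p < 0.05). Plasma for exposure taken 1 h post dose, n = 4/group.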
# [14] = molecular target: ATP-dependent translocase ABCB1 (Rattus norvegicus, UniProt P43245); experiment: as §1; assay type: ADME
# Sequence of ATP-dependent translocase ABCB1 (P43245 whole entry): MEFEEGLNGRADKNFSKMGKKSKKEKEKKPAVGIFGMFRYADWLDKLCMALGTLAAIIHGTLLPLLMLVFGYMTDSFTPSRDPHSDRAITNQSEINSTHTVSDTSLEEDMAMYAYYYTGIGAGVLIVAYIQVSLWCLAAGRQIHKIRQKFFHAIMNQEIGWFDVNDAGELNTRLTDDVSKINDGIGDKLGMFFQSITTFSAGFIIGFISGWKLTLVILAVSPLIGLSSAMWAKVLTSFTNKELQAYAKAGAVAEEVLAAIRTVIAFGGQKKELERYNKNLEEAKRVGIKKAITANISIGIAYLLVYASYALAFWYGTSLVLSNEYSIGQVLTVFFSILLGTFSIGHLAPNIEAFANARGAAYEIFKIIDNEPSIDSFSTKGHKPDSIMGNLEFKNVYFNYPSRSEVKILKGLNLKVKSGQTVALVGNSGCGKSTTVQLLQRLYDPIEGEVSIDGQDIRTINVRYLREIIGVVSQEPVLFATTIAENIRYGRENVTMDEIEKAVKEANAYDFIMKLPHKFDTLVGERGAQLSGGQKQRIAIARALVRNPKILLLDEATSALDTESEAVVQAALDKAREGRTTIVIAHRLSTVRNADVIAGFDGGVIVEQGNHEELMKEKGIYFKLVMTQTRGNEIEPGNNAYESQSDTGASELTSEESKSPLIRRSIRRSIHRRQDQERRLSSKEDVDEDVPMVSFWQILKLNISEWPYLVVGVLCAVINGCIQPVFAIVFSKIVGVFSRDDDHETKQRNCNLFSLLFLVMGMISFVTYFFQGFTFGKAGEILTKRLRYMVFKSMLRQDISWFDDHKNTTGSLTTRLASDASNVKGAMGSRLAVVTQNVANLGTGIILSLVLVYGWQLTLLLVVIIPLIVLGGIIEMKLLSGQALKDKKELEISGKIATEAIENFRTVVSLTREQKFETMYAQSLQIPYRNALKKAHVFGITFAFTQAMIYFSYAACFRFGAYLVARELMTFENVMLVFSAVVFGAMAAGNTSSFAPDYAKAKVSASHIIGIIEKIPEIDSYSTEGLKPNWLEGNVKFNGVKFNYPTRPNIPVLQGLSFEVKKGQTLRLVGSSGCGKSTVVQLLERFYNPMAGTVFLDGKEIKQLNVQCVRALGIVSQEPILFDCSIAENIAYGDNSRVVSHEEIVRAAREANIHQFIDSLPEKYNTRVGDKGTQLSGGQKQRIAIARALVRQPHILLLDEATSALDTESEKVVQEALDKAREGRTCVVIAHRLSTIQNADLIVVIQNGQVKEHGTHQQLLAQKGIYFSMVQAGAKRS
# Sequence of P-gp (ABCB1) (P43245 whole entry, the tested form may be a part): as the sequence (P43245 whole entry) above
# Sequence of cAMP and cAMP-inhibited cGMP 3',5'-cyclic phosphodiesterase 10A (Q9Y233 whole entry): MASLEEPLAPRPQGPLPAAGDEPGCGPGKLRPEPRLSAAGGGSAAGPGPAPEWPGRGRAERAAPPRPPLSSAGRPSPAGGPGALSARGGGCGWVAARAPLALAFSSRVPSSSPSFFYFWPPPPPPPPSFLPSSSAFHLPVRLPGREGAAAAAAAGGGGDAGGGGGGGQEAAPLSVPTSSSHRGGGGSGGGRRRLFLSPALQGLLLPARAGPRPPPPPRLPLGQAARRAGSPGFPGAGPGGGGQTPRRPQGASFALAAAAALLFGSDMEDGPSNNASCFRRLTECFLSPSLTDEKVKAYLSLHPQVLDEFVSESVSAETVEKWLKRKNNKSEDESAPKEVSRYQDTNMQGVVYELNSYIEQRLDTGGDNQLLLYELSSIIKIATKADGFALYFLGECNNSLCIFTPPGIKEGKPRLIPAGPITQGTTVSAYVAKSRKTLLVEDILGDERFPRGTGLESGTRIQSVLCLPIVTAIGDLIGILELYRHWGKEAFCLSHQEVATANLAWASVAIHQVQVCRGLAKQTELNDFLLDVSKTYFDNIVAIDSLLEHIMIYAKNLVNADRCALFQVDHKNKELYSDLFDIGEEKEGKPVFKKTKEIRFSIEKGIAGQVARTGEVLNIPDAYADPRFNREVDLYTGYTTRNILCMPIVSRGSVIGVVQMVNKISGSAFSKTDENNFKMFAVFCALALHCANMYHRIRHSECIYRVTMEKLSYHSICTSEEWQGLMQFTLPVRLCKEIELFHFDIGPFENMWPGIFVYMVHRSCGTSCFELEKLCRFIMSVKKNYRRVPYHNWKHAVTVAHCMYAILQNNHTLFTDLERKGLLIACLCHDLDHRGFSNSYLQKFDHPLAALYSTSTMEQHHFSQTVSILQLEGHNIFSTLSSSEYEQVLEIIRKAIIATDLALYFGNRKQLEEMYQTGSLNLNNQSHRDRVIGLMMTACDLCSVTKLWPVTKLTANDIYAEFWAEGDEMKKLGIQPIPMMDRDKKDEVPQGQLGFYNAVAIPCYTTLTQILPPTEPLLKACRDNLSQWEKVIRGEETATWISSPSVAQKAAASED
# Sequence of Voltage-gated inwardly rectifying potassium channel KCNH2 (Q12809 whole entry): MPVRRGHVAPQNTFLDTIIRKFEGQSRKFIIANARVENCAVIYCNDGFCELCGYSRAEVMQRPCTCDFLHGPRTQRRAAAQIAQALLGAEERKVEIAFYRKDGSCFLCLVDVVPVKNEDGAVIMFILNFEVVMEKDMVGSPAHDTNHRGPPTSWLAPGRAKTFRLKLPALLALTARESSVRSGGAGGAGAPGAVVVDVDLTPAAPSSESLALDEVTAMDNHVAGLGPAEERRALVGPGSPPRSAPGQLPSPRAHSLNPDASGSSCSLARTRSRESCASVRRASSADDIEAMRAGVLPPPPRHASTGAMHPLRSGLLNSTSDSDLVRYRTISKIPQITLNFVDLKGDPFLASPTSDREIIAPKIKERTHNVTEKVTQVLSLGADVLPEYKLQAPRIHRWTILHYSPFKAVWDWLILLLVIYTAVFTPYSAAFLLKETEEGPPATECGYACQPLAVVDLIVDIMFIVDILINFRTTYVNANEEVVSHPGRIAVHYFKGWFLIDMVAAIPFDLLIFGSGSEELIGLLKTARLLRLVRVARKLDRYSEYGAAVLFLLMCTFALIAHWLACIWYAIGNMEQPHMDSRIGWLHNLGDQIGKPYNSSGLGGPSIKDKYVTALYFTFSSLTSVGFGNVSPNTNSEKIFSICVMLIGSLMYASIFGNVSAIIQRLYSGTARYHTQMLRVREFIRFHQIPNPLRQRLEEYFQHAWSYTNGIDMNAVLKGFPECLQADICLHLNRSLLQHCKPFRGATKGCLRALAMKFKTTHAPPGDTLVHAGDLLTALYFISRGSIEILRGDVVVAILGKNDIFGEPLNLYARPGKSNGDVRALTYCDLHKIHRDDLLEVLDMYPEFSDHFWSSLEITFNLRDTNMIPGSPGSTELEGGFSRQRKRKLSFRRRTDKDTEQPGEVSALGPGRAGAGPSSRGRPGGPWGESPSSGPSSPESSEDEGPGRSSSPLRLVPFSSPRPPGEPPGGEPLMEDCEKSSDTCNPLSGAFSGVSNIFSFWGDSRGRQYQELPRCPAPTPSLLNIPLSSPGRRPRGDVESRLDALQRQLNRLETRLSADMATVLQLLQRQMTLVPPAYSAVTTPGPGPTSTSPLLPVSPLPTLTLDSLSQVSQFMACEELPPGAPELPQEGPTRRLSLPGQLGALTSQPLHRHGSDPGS
compound,measurement,setting,value
Cn1cc(CNc2cc(OC[C@H]3C[C@@H]3c3ccccn3)nc3ccccc23)cn1,solubility,[1],19 µM
same,Ratio Ki,[2],> 5000
same,Ki,[3],0.49 nM
same,efflux ratio,P-gp (ABCB1),0.5
same,Ratio Ki,[4],> 5000
same,Ratio Ki,[5],> 5000
same,Ratio Ki,[6],> 5000
same,Ratio Ki,[7],> 5000
same,Ratio Ki,[8],> 5000
same,Ratio Ki,[9],> 5000
same,Ratio Ki,[10],> 5000
same,Ratio Ki,[11],> 5000
COc1ccc([C@H]2C[C@@H]2COc2cc(NCc3cnn(C)c3)nc(C)n2)nc1,Ratio Ki,[2],> 490000
same,Ki,[3],0.054 nM
same,Ratio Ki,[4],> 490000
same,Ratio Ki,[5],> 490000
same,Ratio Ki,[6],> 490000
same,Ratio Ki,[7],> 490000
same,Ratio Ki,[8],> 490000
same,Ratio Ki,[9],> 490000
same,Ratio Ki,[10],> 490000
same,CL free,[12],424.8 L/h/kg
same,Ratio Ki,[11],> 490000
Cc1nnc(CNc2cc(OC[C@H]3C[C@@H]3c3ccccn3)nc3cccnc23)s1,Ratio Ki,[2],> 3600
same,Ki,[3],0.11 nM
same,Ratio Ki,[4],> 3600
same,IC50,[13],25000 nM
same,Ratio Ki,[5],> 3600
same,Ratio Ki,[6],> 3600
same,Ratio Ki,[7],> 3600
same,Ratio Ki,[8],> 3600
same,Ratio Ki,[9],> 3600
same,Ratio Ki,[10],> 3600
same,Ratio Ki,[11],> 3600
Cc1c(Cl)cc(OC[C@H]2C[C@@H]2c2ccccn2)nc1NCc1cnn(C)c1,Ki,[3],3.2 nM
COc1cc2c(cc1OC)C(=O)C(CC1CCN(Cc3ccccc3)CC1)C2 (centres undefined),Activity,Rattus norvegicus,Active
Cc1nc(C)c(CNc2nc(OCCCc3ccc4ccccc4n3)nc(Cl)c2C)s1,Ratio Ki,[2],> 5000
same,Ratio Ki,[4],> 5000
same,Ratio Ki,[5],> 5000
same,Ratio Ki,[6],> 5000
same,Ratio Ki,[7],> 5000
same,Ratio Ki,[8],> 5000
same,Ratio Ki,[9],> 5000
same,Ratio Ki,[10],> 5000
same,CL free,[12],720 L/h/kg
same,Ratio Ki,[11],> 5000
Cn1cc(CNc2cc(OC[C@H]3C[C@@H]3c3ccccn3)nc3ccncc23)cn1,solubility,[1],22 µM
same,Ratio Ki,[2],> 20000
same,Ki,[3],0.12 nM
same,Ratio,[14],24
same,Ratio Ki,[4],> 20000
same,Ratio Ki,[5],> 20000
same,Ratio Ki,[6],> 20000
same,Ratio Ki,[7],> 20000
same,Ratio Ki,[8],> 20000
same,Ratio Ki,[9],> 20000
same,Ratio Ki,[10],> 20000
same,Ratio Ki,[11],> 20000
Cc1nc(NCc2cnn(C)c2)cc(OC[C@H]2C[C@@H]2c2ccccn2)n1,Ratio Ki,[2],> 67000
same,Ki,[3],0.6 nM
same,Ratio Ki,[4],> 67000
same,Ratio Ki,[5],> 67000
same,Ratio Ki,[6],> 67000
same,Ratio Ki,[7],> 67000
same,Ratio Ki,[8],> 67000
same,Ratio Ki,[9],> 67000
same,Ratio Ki,[10],> 67000
same,Ratio Ki,[11],> 67000
Cc1c(Cl)nc(OC[C@H]2C[C@@H]2c2ccccn2)nc1NCc1cnn(C)c1,Ratio Ki,[2],> 2500
same,efflux ratio,P-gp (ABCB1),2
same,Ratio Ki,[4],> 2500
same,Ratio Ki,[5],> 2500
same,Ratio Ki,[6],> 2500
same,Ratio Ki,[7],> 2500
same,Ratio Ki,[8],> 2500
same,Ratio Ki,[9],> 2500
same,Ratio Ki,[10],> 2500
same,CL free,[12],174 L/h/kg
same,Ratio Ki,[11],> 2500
Cc1ccc([C@H]2C[C@@H]2COc2cc(NCc3cnn(C)c3)nc(C)n2)nc1,Ratio Ki,[2],> 425000
same,Ki,[3],0.061 nM
same,Ratio Ki,[4],> 425000
same,Ratio Ki,[5],> 425000
same,Ratio Ki,[6],> 425000
same,Ratio Ki,[7],> 425000
same,Ratio Ki,[8],> 425000
same,Ratio Ki,[9],> 425000
same,Ratio Ki,[10],> 425000
same,CL free,[12],284.4 L/h/kg
same,Ratio Ki,[11],> 425000
Cc1c(NCc2cnn(C)c2)cc(OC[C@H]2C[C@@H]2c2ccccn2)nc1Cl,solubility,[1],86 µM
same,Ratio Ki,[2],> 30000
same,Ki,[3],0.047 nM
same,efflux ratio,P-gp (ABCB1),0.6
same,Ratio Ki,[4],> 30000
same,Ratio Ki,[5],> 30000
same,Ratio Ki,[6],> 30000
same,Ratio Ki,[7],> 30000
same,Ratio Ki,[8],> 30000
same,Ratio Ki,[9],> 30000
same,Ratio Ki,[10],> 30000
same,Ratio Ki,[11],> 30000
Cn1cc(CNc2cc(OC[C@H]3C[C@@H]3c3ccccn3)nc3ncccc23)cn1,Ki,[3],8.6 nM
Cn1cc(CNc2cc(OC[C@H]3C[C@@H]3c3ccccn3)nc3ccnn23)cn1,Ratio Ki,[2],> 5800
same,efflux ratio,P-gp (ABCB1),0.7
same,Ratio Ki,[4],> 5800
same,Ratio Ki,[5],> 5800
same,Ratio Ki,[6],> 5800
same,Ratio Ki,[7],> 5800
same,Ratio Ki,[8],> 5800
same,Ratio Ki,[9],> 5800
same,Ratio Ki,[10],> 5800
same,Ratio Ki,[11],> 5800
COc1ccc([C@H]2C[C@@H]2COc2cc(NCc3nnc(C)s3)nc(C)n2)nc1,Ratio Ki,[2],> 225000
same,Ki,[3],0.038 nM
same,Ratio Ki,[4],> 225000
same,Ratio Ki,[5],> 225000
same,Ratio Ki,[6],> 225000
same,Ratio Ki,[7],> 225000
same,Ratio Ki,[8],> 225000
same,Ratio Ki,[9],> 225000
same,Ratio Ki,[10],> 225000
same,CL free,[12],31.8 L/h/kg
same,Ratio Ki,[11],> 225000
Cc1nc(NCc2nnc(C)s2)cc(OC[C@H]2C[C@@H]2c2ccccn2)n1,Ratio Ki,[2],> 45000
same,Ki,[3],0.33 nM
same,Ratio Ki,[4],> 45000
same,Ratio Ki,[5],> 45000
same,Ratio Ki,[6],> 45000
same,Ratio Ki,[7],> 45000
same,Ratio Ki,[8],> 45000
same,Ratio Ki,[9],> 45000
same,Ratio Ki,[10],> 45000
same,CL free,[12],11.1 L/h/kg
same,Ratio Ki,[11],> 45000
Cn1cc(CNc2cc(OC[C@H]3C[C@@H]3c3ccccn3)nc3cccnc23)cn1,solubility,[1],81 µM
same,Ratio Ki,[2],> 2000
same,Ki,[3],0.87 nM
same,efflux ratio,P-gp (ABCB1),0.7
same,Ratio Ki,[4],> 2000
same,Ratio Ki,[5],> 2000
same,Ratio Ki,[6],> 2000
same,Ratio Ki,[7],> 2000
same,Ratio Ki,[8],> 2000
same,Ratio Ki,[9],> 2000
same,Ratio Ki,[10],> 2000
same,Ratio Ki,[11],> 2000
Cn1cc(CNc2cc(OC[C@H]3C[C@@H]3c3ccccn3)nc3cnccc23)cn1,solubility,[1],149 µM
same,Ratio Ki,[2],> 7000
same,Ki,[3],0.13 nM
same,Ratio,[14],6.3
same,Ratio Ki,[4],> 7000
same,Ratio Ki,[5],> 7000
same,Ratio Ki,[6],> 7000
same,Ratio Ki,[7],> 7000
same,Ratio Ki,[8],> 7000
same,Ratio Ki,[9],> 7000
same,Ratio Ki,[10],> 7000
same,Ratio Ki,[11],> 7000

# Reference: ChEMBL document CHEMBL5316310, “Discovery of MK-8189, a Highly Potent and Selective PDE10A Inhibitor for the Treatment of Schizophrenia” (J Med Chem, 2023)
